This is an account of results in paper PMC4874862 (ACS chemical biology, 2016).

The target of assay [1] is full-length HIV-1 IN (Human immunodeficiency virus type 1 group M subtype B, UniProt P12497). Put plainly: DLS analysis of IN multimerization. In kind it is biochemical. The following applies: 500 nM BI/D or 3 µM LEDGF/p75 added to 200 nM IN, 30 min. An outline of the steps: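 Recombinant full-length HIV-1 IN, E. coli-expressed with His or FLAG tag, at 200 nM in filtered 50 mM HEPES pH 7.4, 2 mM DTT, 2 mM MgCl2, 1 M NaCl. Test compound (500 nM) or LEDGF/p75 (3 µM) was added for 30 min. In a sequential arm, compound was added for 30 min, then LEDGF/p75 for 30 min more. DLS was recorded at 25 °C and particle size distribution calculated.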

Assay [2] concerns the target FLAG-LEDGF/p75 (full length) (UniProt O75475 1-530). Put plainly: AlphaScreen or HTRF.

FLAG-LEDGF/p75 (full length), sequence (O75475 whole entry): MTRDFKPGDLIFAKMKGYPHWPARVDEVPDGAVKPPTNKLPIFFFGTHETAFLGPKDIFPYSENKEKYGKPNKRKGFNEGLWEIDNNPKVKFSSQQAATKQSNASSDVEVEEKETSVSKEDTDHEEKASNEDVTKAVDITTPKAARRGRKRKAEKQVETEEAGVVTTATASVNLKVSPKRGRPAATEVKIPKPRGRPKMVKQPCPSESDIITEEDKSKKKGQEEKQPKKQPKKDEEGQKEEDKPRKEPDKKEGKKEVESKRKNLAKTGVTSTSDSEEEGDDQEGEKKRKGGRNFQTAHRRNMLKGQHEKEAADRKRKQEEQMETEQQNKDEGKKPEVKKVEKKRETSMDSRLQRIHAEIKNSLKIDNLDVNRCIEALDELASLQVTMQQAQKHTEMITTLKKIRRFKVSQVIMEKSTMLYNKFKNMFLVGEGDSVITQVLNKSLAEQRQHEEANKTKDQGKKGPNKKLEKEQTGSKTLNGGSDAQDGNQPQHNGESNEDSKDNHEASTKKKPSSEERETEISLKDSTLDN

“LEDGF/p75: cellular chromatin associated protein, cofactor that binds the HIV-1 IN tetramer; recombinant, His or FLAG tagged”: the “estimated particle diameter (DLS) after addition to IN” value in assay [1] was ~ 11 nM.

B1: 6 × His-HIV-1 IN (wild type full-length HIV-1 integrase) (enzyme)
chain: FLDGIDKAQEEHEKYHSNWRAMASDFNLPPVVAKEIVASCDKCQLKGEAMHGQVDCSPGIWQLDCTHLEGKVILVAVHVASGYIEAEVIPAETGQETAYFLLKLAGRWPVKTVHTDNGSNFTSTTVKAACWWAGIKQEFGIPYNPQSQGVIESMNKELKKIIGQVRDQAEHLKTAVQMAVFIHNFKRKGGIGGYSAGERIVDIIATDIQTKELQKQITKIQNFRVYYRDSRDPVWKGPAKLLWKGEGAVVIQDNSDIKVVPRRKAKIIRDYGKQMAGDDCVASRQDED
For B1, binding in assay [2] was characterised by a dissociation constant (Kd) of 3.32 ± 0.31 nM.

As usually defined, the Kd is a measure of binding affinity in units of concentration.
